HCV core dimer = blocks dimerization of HCV core protein | 0.33% of 300,000 active | TR-FRET GST/Flag-core106 dimerization, 1536-well | inhibition, % at 5 µM;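 active = inhibition above the mean of all tested compounds plus 3 SD, set per screening campaign, cut at about 45% in these data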
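Assay system: GST-tagged and Flag-tagged HCV core protein residues 1-106 / Times: compound-protein-antibody incubation 4 h at 22.5 °C / Signal: time-resolved FRET, ex 340 nm, em 617 and 671 nm / Evaluation: % inhibition based on acceptor/donor emission ratio / Benchmarks: wells lacking GST-core106 and wells with excess unlabelled core106 / Repeats: singlicate, one well per compound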
ASAP1 inh = ASAP1 ArfGAP inhibition | 0.19% of 360,000 active | AID 624377 | ASAP1-stimulated ARF1 GTP hydrolysis, GDP FP detection | Q9ULH1 | inhibition, % at 16.5 µM; in the data active = inhibition above about 25%;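 note: 0% = vehicle with enzyme and substrate and 100% = no enzyme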
Target sequence (Q9ULH1 325-724 limits assumed): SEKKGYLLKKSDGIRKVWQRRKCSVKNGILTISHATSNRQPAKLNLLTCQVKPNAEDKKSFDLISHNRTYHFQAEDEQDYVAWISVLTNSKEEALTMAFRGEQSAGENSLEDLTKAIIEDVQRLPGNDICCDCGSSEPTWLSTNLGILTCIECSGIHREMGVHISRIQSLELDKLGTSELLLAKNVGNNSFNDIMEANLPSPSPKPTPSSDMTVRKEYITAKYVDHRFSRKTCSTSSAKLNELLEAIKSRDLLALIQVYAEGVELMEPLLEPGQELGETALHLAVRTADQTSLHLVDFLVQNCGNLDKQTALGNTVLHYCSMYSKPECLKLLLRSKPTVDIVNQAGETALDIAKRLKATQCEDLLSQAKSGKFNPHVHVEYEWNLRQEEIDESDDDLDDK
CTSL1 counter = cathepsin L1 inhibition, PFM18AAP counter-screen; 0.49% of 300,000 active; inhibition, % at 5.96 µM; recombinant F. hepatica cathepsin L1, Z-Leu-Arg-MCA fluorescence;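 active = inhibition above the mean of all tested compounds plus 3 SD, set per screening campaign, cut at about 17% in these data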;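 note: 0% = plate median of test compound wells and 100% = 1 µM Z-Phe-Ala-diazomethylketone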
ARFGAP1 inhibitor = inhibitors of rat ARFGAP1. Arfgap1-stimulated ARF1 GTP hydrolysis, GDP FP detection. inhibition, % at 16.5 µM. 0.26% of 360,000 active. AID 651572;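 active = inhibition above a per-plate limit, mean inhibition of low control wells plus 3 SD, cut at about 25% in these data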;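 note: 0% = DMSO wells with enzyme and 100% = wells lacking Arfgap1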
Target sequence (Q62848 1-136 limits assumed): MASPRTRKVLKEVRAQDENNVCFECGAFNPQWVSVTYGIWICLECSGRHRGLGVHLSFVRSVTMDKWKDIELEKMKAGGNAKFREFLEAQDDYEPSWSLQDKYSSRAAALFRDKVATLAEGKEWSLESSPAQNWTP
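Material – truncated rat Arfgap1 GAP domain · Buffer or medium – HEPES-based buffer, pH 7.5 · Reagent – human ARF1(Δ1-17)-GTP substrate · Dosing – 16.5 µM single point, 1.26% DMSO · Schedule – GTP hydrolysis reaction 2 h at 25 °C · Technique – GDP detection by fluorescence polarization · Benchmarks – No-Arfgap1 wells (100%) versus DMSO full-reaction wells (0%) · Repeats – single replicate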
NPR1 activator = GC-A (human) enzyme activation; P16066; HEK293 GC-A cells, cGMP TR-FRET, EC30 ANP; 0% at EC30 ANP, 100% saturating ANP; activation, % at 10 µM; 0.14% of 370,000 active; AID 1671463; in the data active = activation above about 40%
NPR2 activator = GC-B (human) receptor activation. HEK293-GC-B cells, CNP EC30, cGMP TR-FRET; 0% at EC30 CNP, 100% saturating CNP. AID 1920062. activation, % at 10 µM. 0.11% of 370,000 active;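 active = activation at 10 µM reaching about 35% in either raw or pattern-adjusted values, limit read from the data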
* marks the source's active call; other numbers are inactive results; · = no result given. An excerpt weighted towards active compounds, which were near 1.2% of everything screened.

SMILES	HCV core dimer	ASAP1 inh	CTSL1 counter	ARFGAP1 inhibitor	NPR1 activator	NPR2 activator
C=CCOc1ccc(C(=O)c2ccccc2)c(OCC(=O)NC2(C#N)CCCC2)c1	3.7	2.0	17.7*	6.6	-2.3	0.9
CN(CCCC(=O)NC1CC(C)(C)NC(C)(C)C1)S(=O)(=O)c1ccc([N+](=O)[O-])cc1	-3.4	5.8	0.3	3.1	-0.1	-0.8
OCc1cccc(Nc2ncnc3sc4c(c23)CCCCC4)c1	-0.3	-10.4	-3.6	-8.8	-2.4	0.8
C[C@@H]1CN([C@H](C)CO)C(=O)c2cc(NC(=O)Nc3ccc(C(F)(F)F)cc3)ccc2O[C@H]1CN(C)S(=O)(=O)c1cccs1	·	26.0*	·	10.6	0.2	7.2
Cc1nnc(-c2cccc(Br)c2)c2cn(-c3ccccc3)nc12	1.1	12.1	-1.8	-1.2	14.1	20.4
CCOC(=O)Cn1c(C)cc(=O)c2cccc(C)c21	4.3	1.9	-1.7	6.2	6.7	4.2
Cc1ccc(-c2cc(C(=O)Nc3ccccc3C)c3ccccc3n2)o1	64.1*	3.9	6.8	-9.7	0.7	6.0
O=C(Cc1ccc(-n2c(=O)c3ccccc3n(Cc3ccccc3F)c2=O)cc1)NCC1CCCO1 (stereo not given)	-1.3	5.1	-2.4	-3.0	28.6	26.8
O=C(N=Nc1c(O)[nH]c2ccc(F)cc12)c1ccc(NS(=O)(=O)c2cccs2)cc1	·	6.3	·	1.8	-6.5	-4.4
O=C(N/N=C/c1ccc([N+](=O)[O-])o1)c1cc(-c2ccc(-c3ccccc3)cc2)nc2ccccc12	67.0*	-6.5	0.7	-1.8	-16.1	-12.9
CN(C)C(=O)c1ccc(NC(=O)c2cc(-c3ccco3)nc3ccccc23)cc1	·	-8.8	·	-3.2	0.9	-1.7
O=C(COC(=O)CCOc1ccccc1)NCc1ccco1	61.6*	-7.4	-41.7	0.9	-5.8	4.0
O=C(Nc1nc(-c2ccccc2)cs1)c1ccc(=O)[nH]c1	4.6	7.1	0.8	0.2	2.9	0.4
COc1cc(C(=O)Sc2ccc(C)cc2)cc(OC)c1OC	11.1	14.3	-0.8	-6.5	3.0	-3.9
COC(=O)CCSc1nc(N2CCOCC2)c2c(c1C#N)CC(C)(C)OC2	1.4	3.0	-1.3	9.4	24.0	26.3
N#Cc1c2c(c(Nc3ccccc3)n3c1nc1ccccc13)CCC2	7.6	5.0	5.5	12.3	54.0*	8.3
C=C(C)C(=O)N1CC2(CC(c3cccc(NC(=O)/C=C\C=C/C)c3)=NO2)C[C@H]1C(N)=O (stereo not given in full)	56.4*	2.9	8.1	-1.3	4.3	-1.3
COc1ccccc1/C=N/Nc1nncc2ccccc12	-11.2	-6.4	3.5	-9.2	-0.8	2.0
CSCC[C@H](Nc1ncnc2sc(C)c(C)c12)C(=O)O	1.7	8.2	19.4*	-9.3	0.0	1.5
C=CCc1cccc2cc(C(=O)Nc3ccc(CC(=O)O)cc3)c(=O)oc12	31.7	-2.1	2.2	6.4	-2.0	-1.2
CC(=O)Nc1cccc(Oc2ncnc3scc(-c4ccccc4)c23)c1	0.5	5.9	1.7	0.4	38.6	46.2*
Cc1ccc(NC(=O)CC2S/C(=N/c3nccs3)N(C)C2=O)cc1C (stereo not given)	-1.6	-2.7	40.8*	13.3	-1.7	-5.5
O=CN1CCN(C(=O)c2ccc(-c3nc4ccccc4s3)s2)CC1	1.4	-4.4	25.9*	0.9	6.4	3.0
CN(C)CCC(=O)c1ccc(F)cc1	0.3	-4.8	9.0	-2.0	71.9*	0.0
COc1ccccc1N1C(=O)C2C(C(=O)c3ccccc3)=NN(c3ccccc3)C2C1=O (stereo not given)	22.8	5.3	-1.5	2.0	-2.1	-11.4
SMILES	HCV core dimer	ASAP1 inh	CTSL1 counter	ARFGAP1 inhibitor	NPR1 activator	NPR2 activator
Cc1c(N=c2c(=O)c3ccccc3c2=O)c(=O)n(-c2ccccc2)n1C	-7.3	·	56.4*	·	·	·
Cc1cc(C)c(S(=O)(=O)c2ccccc2Cl)c(Cl)n1	-1.3	-1.0	-3.0	-20.9	-0.8	1.5
COCCn1c(SCC(=O)c2ccc3c(c2)OCCO3)nnc1-c1ccco1	-1.3	-0.8	-1.1	2.3	-2.7	-6.4
Cc1ccnc(Nc2nc(-c3ccccc3)cs2)c1	1.2	4.7	-3.8	13.9	6.4	-0.7
C=CCOc1ccc(/C=C2/C(=O)ON=C2C)cc1OC	-1.5	13.8	-2.8	-7.9	41.0*	22.9
COC(=O)c1cccc2c1C(=O)c1cc([N+](=O)[O-])ccc1-2	·	1.3	·	2.7	-6.3	-2.1
Cc1c(C(=O)OC2CCCC2)[nH]c2c1C(=O)CC(c1ccco1)C2 (stereo not given)	16.8	-9.4	-0.5	-3.6	-7.5	-6.2
Cn1cc(/C=N/NC(N)=S)c2ccccc21	-1.1	1.8	99.8*	-8.9	-4.5	-4.3
O=C(OCc1cc(=O)n2c(n1)sc1ccccc12)c1ccc(O)cc1	50.4*	4.4	1.9	16.7	-0.3	0.5
Cc1ccc2cc(C)c(SCC(=O)Nc3cc(C)on3)nc2c1	5.1	-7.7	0.6	5.8	-2.5	-2.8
CC1(C)Cc2c(sc3ncnc(NNC(=S)NCc4ccccc4)c23)CO1	-0.7	7.9	2.1	7.5	4.5	6.0
O=C1CCCc2c1cc(-c1ccccc1)n2-c1ccc(O)cc1	0.7	-0.8	-0.6	-12.8	75.5*	6.1
O=C1OC(Nc2ncccn2)c2ccccc21 (stereo not given)	1.6	-7.7	-3.1	10.9	3.2	-0.8
O=C(O)c1ccc(S(=O)(=O)/N=C2\C=C(Nc3ccccc3F)C(=O)c3ccccc32)cc1	14.8	-1.6	80.0*	-8.7	1.9	-4.0
Cc1nc(NC2CCCCC2)c2nnn(Cc3ccccc3Cl)c2n1	1.3	-10.3	1.8	-3.2	5.8	-0.2
Cn1c(=O)cc(SCC(=O)NCc2ccc(F)cc2)c2ccccc21	12.9	-3.9	-0.2	4.6	-1.6	-2.4
